Results pooled from the literature.
Protocols differ between the studies behind these lines. ≈ marks a conversion by molar mass, not a printed value.
Organism: Mycobacterium tuberculosis variant bovis BCG
Effect on: microbial growth

The MIC of COc1ccc(C=CC(=O)c2ccc(C)cc2)cc1OC is reported as 25 µg/mL (BCG; 7 days).
The MIC50 of C=CC(c1ccc(-c2ccc3[nH]ccc3c2)cc1)n1ccnc1 (stereo not drawn) is reported as 41 µM (≈ 12.3 µg/mL) (BCG).
COc1ccc(C=CC(=O)c2ccccc2C)cc1OC has an MIC of 50 µg/mL (BCG; 7 days).
C=CC(c1ccc(-c2ccc3cc(OC)ccc3c2)cc1)n1ccnc1 (stereo not drawn) has an MIC50 of 9.7 µM (≈ 3.3 µg/mL) (BCG).
With CCCCCCn1c2c([n+](C3CCC4(CCCCC4)CC3)c1C)C(=O)c1ccccc1C2=O the MIC50 was 0.08 µM (BCG; 5 days).
For COc1ccc(C=CC(=O)c2ccccc2)cc1OC, the MIC was 6.25 µg/mL (BCG; 7 days).
CCCNc1cnc(C(=O)O)cn1 has an IC50 of 700 µM (ATCC35734 BCG; 5 days).
Fc1ccc(COc2ccc(CNCc3ccccc3)cc2)cc1 gave an MIC of greater than 62.5 µM (ATCC35734 BCG).
The MIC50 of C=CC(c1ccc(-c2ccc3c(c2)OCO3)cc1)n1ccnc1 (stereo not drawn) is reported as 20 µM (≈ 6.09 µg/mL) (BCG).
The MIC of Fc1ccc(COc2cccc(CNCc3cccnc3)c2)cc1 is reported as greater than 62.5 µM (ATCC35734 BCG).
With COc1ccc(C=CC(=O)c2ccc(F)cc2)cc1OC the MIC was 25 µg/mL (BCG; 7 days).
C=CC(c1ccc(-c2ccc(C#N)cc2)cc1)n1ccnc1 (stereo not drawn) gave an MIC50 of 9.2 µM (≈ 2.63 µg/mL) (BCG).
For Fc1ccc(COc2cccc(CNCc3ccncc3)c2)cc1, the MIC was greater than 62.5 µM (ATCC35734 BCG).
For C=CC(c1ccc(-c2ccc3c(c2)OCO3)cc1F)n1ccnc1 (stereo not drawn), the MIC50 was greater than 30 µM (BCG).
Clc1cccc(COc2ccccc2CNCc2ccncc2)c1 gave an MIC of greater than 62.5 µM (ATCC35734 BCG).
